ChEMBL document CHEMBL4196059, “Design, synthesis, and biological evaluation of stable β6.3-Helices: Discovery of non-hemolytic antibacterial peptides” (Eur J Med Chem, 2018)
Converted amounts (≈) assume the structure as drawn. The source made the active and inactive calls. The rule behind the calls is not given here. Residues, ends and D or L forms follow the SMILES beside them.

Legend:
[1] = Hemolytic activity against human RBC at 50 uM after 1 hr by Drabkin's assay relative to control; assay type: ADME, cell-based, Erythrocyte; details: human red blood cells (erythrocytes), read-out: Activity
[2] = Hemolytic activity against human RBC at 25 uM after 1 hr by Drabkin's assay relative to control; assay type: ADME, cell-based, Erythrocyte; details: human red blood cells (erythrocytes), read-out: Activity
[3] = Hemolytic activity against human RBC at 12.5 uM after 1 hr by Drabkin's assay relative to control; assay type: ADME, cell-based, Erythrocyte; details: human red blood cells (erythrocytes), read-out: Activity
[4] = Hemolytic activity against human RBC at 6.25 uM after 1 hr by Drabkin's assay relative to control; assay type: ADME, cell-based, Erythrocyte; details: human red blood cells (erythrocytes), read-out: Activity
[5] = Hemolytic activity against human RBC at 3.125 uM after 1 hr by Drabkin's assay relative to control; assay type: ADME, cell-based, Erythrocyte; details: human red blood cells (erythrocytes), read-out: Activity
[6] = Hemolytic activity against human RBC at 1.56 uM after 1 hr by Drabkin's assay relative to control; assay type: ADME, cell-based, Erythrocyte; details: human red blood cells (erythrocytes), read-out: Activity
[7] = Hemolytic activity against human RBC at 0.78 uM after 1 hr by Drabkin's assay relative to control; assay type: ADME, cell-based, Erythrocyte; details: human red blood cells (erythrocytes), read-out: Activity
[8] = Hemolytic activity against human RBC at 0.39 uM after 1 hr by Drabkin's assay relative to control; assay type: ADME, cell-based, Erythrocyte; details: human red blood cells (erythrocytes), read-out: Activity
Erythrocyte = experiment: Hemolytic activity against human RBC after 1 hr by Drabkin's assay; assay type: ADME, cell-based
Lipid bilayer [9] = experiment: Binding affinity to POPC vesicles by surface plasmon resonance spectroscopy
How it was run: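 SPR on a dextran chip carrying immobilized POPC liposomes, with running buffer of 10 mM HEPES and 100 mM KCl at pH 7.4. Peptides in PBS were flowed at 25 μL/min at 10–1000 μM, with reference-subtracted response units. KD and Rmax were fitted from maximum response versus concentration. Regeneration used 20 mM CHAPS followed by fresh liposomes.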

Staphylococcus aureus [10] = experiment: Growth inhibition of methicillin-resistant Staphylococcus aureus ATCC 43300 at 32 ug/ml after 18 hrs; assay type: functional; details: ATCC 43300, 18 h, read-out: GI
How it was run: (§1)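 Mid-log cultures in cation-adjusted Mueller Hinton broth were added at 5×10^5 CFU/mL to wells at a final compound concentration of 32 μg/mL. Plates stood at 37 °C for 18 h. Growth was read by OD600, and % inhibition was computed against media-only and untreated-bacteria controls.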

Escherichia coli [11] = experiment: Growth inhibition of Escherichia coli ATCC 25922 at 32 ug/ml after 18 hrs; assay type: functional; details: ATCC 25922, 18 h, read-out: GI
How it was run: (§2)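 Mid-log cultures were prepared as above and seeded at 5×10^5 CFU/mL with compound at a final 32 μg/mL, then held static at 37 °C for 18 h. Growth was read as OD600. Percent inhibition was calculated against media-only and bacteria-only controls on the same plate.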

Klebsiella pneumoniae [12] = experiment: Growth inhibition of multidrug-resistant Klebsiella pneumoniae ATCC 700603 at 32 ug/ml after 18 hrs; assay type: functional; details: ATCC 700603, 18 h, read-out: GI; how it was run: as §1
Pseudomonas aeruginosa = experiment: Growth inhibition of Pseudomonas aeruginosa ATCC 27853 at 32 ug/ml after 18 hrs; assay type: functional; details: ATCC 27853, 18 h, read-out: GI; how it was run: as §2
Acinetobacter baumannii [13] = experiment: Growth inhibition of Acinetobacter baumannii ATCC 19606 at 32 ug/ml after 18 hrs; assay type: functional; details: ATCC 19606 = CIP 70.34 = JCM 6841, 18 h, read-out: GI; how it was run: as §2
Cryptococcus neoformans = experiment: Growth inhibition of Cryptococcus neoformans H99 ATCC 208821 at 32 ug/ml after 24 hrs by resazurin dye-based microspectrophotometric assay; assay type: functional; details: var. grubii H99 ATCC 208821, 24 h, read-out: GI
How it was run: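 Yeasts were grown 3 days on YPD agar at 30 °C, suspended from five colonies and diluted in YNB broth to a final 2.5×10^3 CFU/mL. Compound at a final 32 μg/mL; incubated 24 h at 35 °C without shaking. C. albicans was read at OD530. C. neoformans was read as OD600–570 after resazurin (0.001% final) and a further 2 h at 35 °C. Fluconazole was the standard.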

[14] = Induction of pore formation in DOPC vesicles at 20 uM after 3 mins by carboxyfluorescein dye leakage assay
Lipid bilayer [15] = experiment: Induction of pore formation in POPC vesicles at 20 to 100 uM after 3 mins by carboxyfluorescein dye leakage assay
Candida albicans = experiment: Growth inhibition of Candida albicans ATCC 90028 at 32 ug/ml after 24 hrs by OD530 light-scattering microspectrophotometric method; details: ATCC 90028, 24 h, read-out: GI
Escherichia coli [16] = experiment: Antibacterial activity against Escherichia coli ATCC 25922 after 18 hrs by non-binding surface 96-well plate-based method; assay type: functional
How it was run: (§3)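 Cultured in cation-adjusted Mueller Hinton broth at 37 °C for 12 h, diluted 40-fold and grown 1.5–3 h to mid-log. Seeded at 5×10^5 CFU/mL over a 12-point dose response in non-binding surface and polystyrene 96-well plates, duplicates (n=2). Incubated static at 37 °C for 18 h. MIC read from OD600 light scattering; colistin and vancomycin as standards.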

Escherichia coli [17] = experiment: Antibacterial activity against Escherichia coli ATCC 25922 after 18 hrs by polystyrene 96-well plate-based method; assay type: functional
How it was run: (§4)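 Strains grown in cation-adjusted Mueller Hinton broth at 37 °C for 12 h, diluted 40-fold and regrown 1.5–3 h to mid-log. Inoculum was 5×10^5 CFU/mL in 12-point dose response, in non-binding surface or polystyrene plates, in duplicate. Plates stood at 37 °C for 18 h. MIC was read by OD600.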

Klebsiella pneumoniae [18] = experiment: Antibacterial activity against multidrug-resistant Klebsiella pneumoniae ATCC 700603 after 18 hrs by non-binding surface 96-well plate-based method; assay type: functional; how it was run: as §4
Klebsiella pneumoniae [19] = experiment: Antibacterial activity against multidrug-resistant Klebsiella pneumoniae ATCC 700603 after 18 hrs by polystyrene 96-well plate-based method; assay type: functional; how it was run: as §4
Acinetobacter baumannii [20] = experiment: Antibacterial activity against Acinetobacter baumannii ATCC 19606 after 18 hrs by non-binding surface 96-well plate-based method; assay type: functional; how it was run: as §4
Acinetobacter baumannii [21] = experiment: Antibacterial activity against Acinetobacter baumannii ATCC 19606 after 18 hrs by polystyrene 96-well plate-based method; assay type: functional; how it was run: as §3
[22] = Induction of pore formation in DOPC vesicles at 20 uM after 3 hrs by carboxyfluorescein dye leakage assay; details: in the assay text read “after 3 mins” for “after 3 hrs”
How it was run: (§5)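 POPC or DOPC liposomes were hydrated in 10 mM HEPES, 100 mM KCl, pH 7.4, containing 50 mM carboxyfluorescein. Size was checked by dynamic light scattering, and vesicles were used at 2.2×10^10 per mL. Peptide at 20 μM was equilibrated with vesicles for 3 min, and dye leakage was measured.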

[23] = Hemolytic activity against human RBC; assay type: ADME, cell-based, Erythrocyte; details: human red blood cells (erythrocytes)
Staphylococcus aureus [24] = experiment: Antibacterial activity against methicillin-resistant Staphylococcus aureus ATCC 43300 after 18 hrs by non-binding surface 96-well plate-based method; assay type: functional; how it was run: as §4
Staphylococcus aureus [25] = experiment: Antibacterial activity against methicillin-resistant Staphylococcus aureus ATCC 43300 after 18 hrs by polystyrene 96-well plate-based method; assay type: functional; how it was run: as §4
Lipid bilayer [26] = experiment: Induction of pore formation in POPC vesicles at 20 uM after 3 hrs by carboxyfluorescein dye leakage assay; details: in the assay text read “after 3 mins” for “after 3 hrs”; how it was run: as §5
[27] = ATCC 19606 = CIP 70.34 = JCM 6841, 18 h
[28] = ATCC 19606 = CIP 70.34 = JCM 6841

Compound | hemolysis at 1 h, 50 µM [1] [%] | hemolysis at 1 h, 25 µM [2] [%] | hemolysis at 1 h, 12.5 µM [3] [%] | hemolysis at 1 h, 6.25 µM [4] [%] | hemolysis at 1 h, 3.125 µM [5] [%] | hemolysis at 1 h, 1.56 µM [6] [%] | hemolysis at 1 h, 0.78 µM [7] [%] | hemolysis at 1 h, 0.39 µM [8] [%] | Activity (Erythrocyte) | Kd (Lipid bilayer [9]) [µM] | Rmax (Lipid bilayer [9]) | inhibition of growth at 32 µg/mL (Staphylococcus aureus [10]) [%] | inhibition of growth at 32 µg/mL (Escherichia coli [11]) [%] | inhibition of growth at 32 µg/mL (Klebsiella pneumoniae [12]) [%] | inhibition of growth at 32 µg/mL (Pseudomonas aeruginosa) [%] | inhibition of growth at 32 µg/mL (Acinetobacter baumannii [13]) [%] | inhibition of growth at 32 µg/mL (Cryptococcus neoformans) [%] | inhibition of growth at 32 µg/mL (Candida albicans) [%] | MIC (Escherichia coli [16]; ATCC 25922, 18 h) [µg/mL] | MIC (Escherichia coli [17]; ATCC 25922, 18 h) [µg/mL] | also measured
O=C(NCCO)[C@@H]1CCCN1C(=O)N1CCCN1C(=O)[C@@H]1CCCN1C(=O)N1CCCN1C(=O)[C@@H]1CCCN1C(=O)N1CCCN1C(=O)[C@@H]1CCCN1C(=O)N1CCCN1C(=O)[C@@H]1CCCN1C(=O)N1CCCN1C(=O)[C@@H]1CCCN1C(=O)N1CCCN1C(=O)[C@@H]1CCCN1C(=O)N1CCCN1C(=O)[C@@H]1CCCN1C(=O)N1CCCN1C(=O)OCc1ccccc1 | -0.04 | -0.04 | -0.04 | -0.11 | 0.15 | 0.02 | 0.15 | -0.04 | Dose-dependent effect | 373 | 601 | 11.8 | 11.3 | 11.3 | -2.74 | 36.2 | -4.06 | 4.99 | – | – | Activity [14]: 13%; Activity (Lipid bilayer [15]): inactive
CN[C@H](CC(C)C)C(=O)N[C@H]1C(=O)N[C@@H](CC(N)=O)C(=O)N[C@H]2C(=O)N[C@H]3C(=O)N[C@H](C(=O)N[C@H](C(=O)O)c4cc(O)cc(O)c4-c4cc3ccc4O)[C@H](O)c3ccc(c(Cl)c3)Oc3cc2cc(c3O[C@@H]2O[C@H](CO)[C@@H](O)[C@H](O)[C@H]2O[C@H]2C[C@](C)(N)[C@H](O)[C@H](C)O2)Oc2ccc(cc2Cl)[C@H]1O [VANCOMYCIN] | – | – | – | – | – | – | – | – | – | – | – | – | – | – | – | – | – | – | > 32 | > 32 | MIC (Klebsiella pneumoniae [18]; ATCC 700603, 18 h): > 32 µg/mL; MIC (Klebsiella pneumoniae [19]; ATCC 700603, 18 h): > 32 µg/mL; MIC (Acinetobacter baumannii [20]; [27]): > 32 µg/mL; MIC (Acinetobacter baumannii [21]; [27]): > 32 µg/mL
CC(C)(C)OC(=O)[C@@H]1CCCN1C(=O)N1CCCN1C(=O)[C@@H]1CCCN1C(=O)N1CCCN1C(=O)[C@@H]1CCCN1C(=O)N1CCCN1C(=O)[C@@H]1CCCN1C(=O)N1CCCN1C(=O)[C@@H]1CCCN1C(=O)N1CCCN1C(=O)[C@@H]1CCCN1C(=O)N1CCCN1C(=O)[C@@H]1CCCN1C(=O)N1CCCN1C(=O)[C@@H]1CCCN1C(=O)N1CCCN1C(=O)OCc1ccccc1 | -0.73 | -0.41 | -0.04 | -0.37 | -0.12 | -0.24 | 0.04 | 0.08 | Dose-dependent effect | 2580 | 2640 | 20.5 | -1.93 | -1.93 | -6.76 | 15.9 | -8.19 | 5.75 | – | – | Activity [22]: inactive
CC(C)C[C@@H](NC(=O)[C@H](C)NC(=O)CNC(=O)[C@@H](NC=O)C(C)C)C(=O)N[C@@H](C)C(=O)N[C@@H](C(=O)N[C@H](C(=O)N[C@@H](C(=O)N[C@@H](Cc1c[nH]c2ccccc12)C(=O)N[C@H](CC(C)C)C(=O)N[C@@H](Cc1c[nH]c2ccccc12)C(=O)N[C@H](CC(C)C)C(=O)N[C@@H](Cc1c[nH]c2ccccc12)C(=O)N[C@H](CC(C)C)C(=O)N[C@@H](Cc1c[nH]c2ccccc12)C(=O)NCCO)C(C)C)C(C)C)C(C)C (HELM PEPTIDE1{[O=C[*:2]].V.G.A.[dL].A.[dV].V.[dV].W.[dL].W.[dL].W.[dL].W.[OCCN[*:1]]}$$$$V2.0) | 48.5 | 52.8 | 66.1 | 87.2 | 84.7 | 74.8 | 59.4 | 5.43 | Dose-dependent effect | – | – | 24.9 | 11.1 | 11.2 | -6.36 | 6.51 | -0.81 | 8.67 | > 50 | > 50 | HC50 [23]: 5 µM; MIC (Klebsiella pneumoniae [18]; ATCC 700603, 18 h): > 50 µg/mL; MIC (Klebsiella pneumoniae [19]; ATCC 700603, 18 h): > 50 µg/mL; MIC (Acinetobacter baumannii [20]; [27]): > 50 µg/mL; MIC (Acinetobacter baumannii [21]; [27]): > 50 µg/mL; MIC (Staphylococcus aureus [24]; ATCC 43300, 18 h): > 50 µg/mL; MIC (Staphylococcus aureus [25]; ATCC 43300, 18 h): 25 to 50 µg/mL (≈ 13.3 to 26.6 µM); Activity (Lipid bilayer [26]): 100%
COLISTIN | – | – | – | – | – | – | – | – | – | – | – | – | – | – | – | – | – | – | – | – | MIC (Escherichia coli [16]): 0.016 µg/mL; MIC (Escherichia coli [17]): 0.125 µg/mL; MIC (Klebsiella pneumoniae [18]): 0.06 µg/mL; MIC (Klebsiella pneumoniae [19]): 0.25 µg/mL; MIC (Acinetobacter baumannii [20]; [28]): 0.06 to 0.125 µg/mL; MIC (Acinetobacter baumannii [21]; [28]): 1 µg/mL; MIC (Staphylococcus aureus [24]): > 32 µg/mL; MIC (Staphylococcus aureus [25]): > 32 µg/mL
